# Assay: organ radiation dose estimates, OLINDA 2.0, ICRP-103
# Assay type: in vivo, human
# Procedure, shortened: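 Whole-body PET-MR ran as nine scans to 214 min. Organ VOIs were drawn in AMIDE, giving decay-corrected %IA per VOI; remainder = whole body minus measured organs. TIACs came from the EXM exponential model (OLINDA 1.1). Per-participant organ doses were computed in OLINDA 2.0 with 73 kg adult male or 60 kg female models. Effective dose (mSv) = organ absorbed doses × ICRP-103 tissue weighting factors.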
smiles,measurement,setting,value
"COC(=O)[C@@H](N)CC(=O)Nc1ccc2c(c1)Cc1cc([18F])ccc1-2 [[^18F]RP-115, methyl N^4-(7-[^18F]fluoro-9H-fluoren-2-yl)asparaginate]","Estimated dose, Thyroid","Female n=4, mean±SD",0.0239±0.0171 mGy/MBq
same,"Estimated dose, Urinary bladder wall","Female n=4, mean±SD",0.0516±0.0371 mGy/MBq
same,"Estimated dose, Uterus","Female n=4, mean±SD",0.0573±0.0514 mGy/MBq
same,Effective dose (whole body),M1 (326 MBq),6.65 mSv
same,"Estimated absorbed dose, Adrenals",M1 (326 MBq),13.5 mGy
same,"Estimated absorbed dose, Brain",M1 (326 MBq),5.47 mGy
same,"Estimated absorbed dose, Colon, left",M1 (326 MBq),5.63 mGy
same,"Estimated absorbed dose, Colon, right",M1 (326 MBq),4.95 mGy
same,"Estimated absorbed dose, Esophagus",M1 (326 MBq),5.18 mGy
same,"Estimated absorbed dose, Eyes",M1 (326 MBq),2.26 mGy
same,"Estimated absorbed dose, Gallbladder wall",M1 (326 MBq),10.3 mGy
same,"Estimated absorbed dose, Heart wall",M1 (326 MBq),9.25 mGy
same,"Estimated absorbed dose, Kidneys",M1 (326 MBq),70.7 mGy
same,"Estimated absorbed dose, Liver",M1 (326 MBq),17.5 mGy
same,"Estimated absorbed dose, Lungs",M1 (326 MBq),17.0 mGy
same,"Estimated absorbed dose, Osteogenic cells",M1 (326 MBq),2.80 mGy
same,"Estimated absorbed dose, Pancreas",M1 (326 MBq),5.93 mGy
same,"Estimated absorbed dose, Prostate",M1 (326 MBq),3.21 mGy
same,"Estimated absorbed dose, Rectum",M1 (326 MBq),3.35 mGy
same,"Estimated absorbed dose, Red marrow",M1 (326 MBq),3.48 mGy
same,"Estimated absorbed dose, Salivary glands",M1 (326 MBq),2.64 mGy
same,"Estimated absorbed dose, Small intestine",M1 (326 MBq),17.2 mGy
same,"Estimated absorbed dose, Spleen",M1 (326 MBq),24.9 mGy
same,"Estimated absorbed dose, Stomach wall",M1 (326 MBq),5.27 mGy
same,"Estimated absorbed dose, Testes",M1 (326 MBq),2.11 mGy
same,"Estimated absorbed dose, Thymus",M1 (326 MBq),14.7 mGy
same,"Estimated absorbed dose, Thyroid",M1 (326 MBq),4.36 mGy
same,"Estimated absorbed dose, Urinary bladder wall",M1 (326 MBq),3.68 mGy
same,Effective dose (whole body),M2 (289 MBq),4.65 mSv
same,"Estimated absorbed dose, Adrenals",M2 (289 MBq),12.3 mGy
same,"Estimated absorbed dose, Brain",M2 (289 MBq),2.94 mGy
same,"Estimated absorbed dose, Colon, left",M2 (289 MBq),5.05 mGy
same,"Estimated absorbed dose, Colon, right",M2 (289 MBq),4.10 mGy
same,"Estimated absorbed dose, Esophagus",M2 (289 MBq),4.39 mGy
same,"Estimated absorbed dose, Eyes",M2 (289 MBq),1.91 mGy
same,"Estimated absorbed dose, Gallbladder wall",M2 (289 MBq),6.09 mGy
same,"Estimated absorbed dose, Heart wall",M2 (289 MBq),33.5 mGy
same,"Estimated absorbed dose, Kidneys",M2 (289 MBq),74.2 mGy
same,"Estimated absorbed dose, Liver",M2 (289 MBq),10.1 mGy
same,"Estimated absorbed dose, Lungs",M2 (289 MBq),2.65 mGy
same,"Estimated absorbed dose, Osteogenic cells",M2 (289 MBq),2.33 mGy
same,"Estimated absorbed dose, Pancreas",M2 (289 MBq),44.4 mGy
same,"Estimated absorbed dose, Prostate",M2 (289 MBq),2.91 mGy
same,"Estimated absorbed dose, Rectum",M2 (289 MBq),2.77 mGy
same,"Estimated absorbed dose, Red marrow",M2 (289 MBq),2.76 mGy
same,"Estimated absorbed dose, Salivary glands",M2 (289 MBq),2.20 mGy
same,"Estimated absorbed dose, Small intestine",M2 (289 MBq),4.04 mGy
same,"Estimated absorbed dose, Spleen",M2 (289 MBq),9.84 mGy
same,"Estimated absorbed dose, Stomach wall",M2 (289 MBq),5.89 mGy
same,"Estimated absorbed dose, Testes",M2 (289 MBq),2.02 mGy
same,"Estimated absorbed dose, Thymus",M2 (289 MBq),5.86 mGy
same,"Estimated absorbed dose, Thyroid",M2 (289 MBq),2.40 mGy
same,"Estimated absorbed dose, Urinary bladder wall",M2 (289 MBq),4.70 mGy
same,Effective dose (whole body),M3 (70.3 MBq),1.25 mSv
same,"Estimated absorbed dose, Adrenals",M3 (70.3 MBq),2.34 mGy
same,"Estimated absorbed dose, Brain",M3 (70.3 MBq),0.810 mGy
same,"Estimated absorbed dose, Colon, left",M3 (70.3 MBq),0.970 mGy
same,"Estimated absorbed dose, Colon, right",M3 (70.3 MBq),0.900 mGy
same,"Estimated absorbed dose, Esophagus",M3 (70.3 MBq),1.00 mGy
same,"Estimated absorbed dose, Eyes",M3 (70.3 MBq),0.450 mGy
same,"Estimated absorbed dose, Gallbladder wall",M3 (70.3 MBq),1.53 mGy
same,"Estimated absorbed dose, Heart wall",M3 (70.3 MBq),1.84 mGy
same,"Estimated absorbed dose, Kidneys",M3 (70.3 MBq),12.4 mGy
same,"Estimated absorbed dose, Liver",M3 (70.3 MBq),2.85 mGy
same,"Estimated absorbed dose, Lungs",M3 (70.3 MBq),3.35 mGy
same,"Estimated absorbed dose, Osteogenic cells",M3 (70.3 MBq),0.557 mGy
same,"Estimated absorbed dose, Pancreas",M3 (70.3 MBq),1.15 mGy
same,"Estimated absorbed dose, Prostate",M3 (70.3 MBq),0.724 mGy
same,"Estimated absorbed dose, Rectum",M3 (70.3 MBq),0.702 mGy
same,"Estimated absorbed dose, Red marrow",M3 (70.3 MBq),0.692 mGy
same,"Estimated absorbed dose, Salivary glands",M3 (70.3 MBq),0.536 mGy
same,"Estimated absorbed dose, Small intestine",M3 (70.3 MBq),1.93 mGy
same,"Estimated absorbed dose, Spleen",M3 (70.3 MBq),2.65 mGy
same,"Estimated absorbed dose, Stomach wall",M3 (70.3 MBq),0.984 mGy
same,"Estimated absorbed dose, Testes",M3 (70.3 MBq),0.477 mGy
same,"Estimated absorbed dose, Thymus",M3 (70.3 MBq),1.58 mGy
same,"Estimated absorbed dose, Thyroid",M3 (70.3 MBq),0.830 mGy
same,"Estimated absorbed dose, Urinary bladder wall",M3 (70.3 MBq),2.00 mGy
same,Effective dose (whole body),M4 (153 MBq),2.62 mSv
same,"Estimated absorbed dose, Adrenals",M4 (153 MBq),5.67 mGy
same,"Estimated absorbed dose, Brain",M4 (153 MBq),2.17 mGy
same,"Estimated absorbed dose, Colon, left",M4 (153 MBq),2.46 mGy
same,"Estimated absorbed dose, Colon, right",M4 (153 MBq),2.15 mGy
same,"Estimated absorbed dose, Esophagus",M4 (153 MBq),2.06 mGy
same,"Estimated absorbed dose, Eyes",M4 (153 MBq),1.08 mGy
same,"Estimated absorbed dose, Gallbladder wall",M4 (153 MBq),3.76 mGy
same,"Estimated absorbed dose, Heart wall",M4 (153 MBq),3.73 mGy
same,"Estimated absorbed dose, Kidneys",M4 (153 MBq),31.2 mGy
same,"Estimated absorbed dose, Liver",M4 (153 MBq),5.85 mGy
same,"Estimated absorbed dose, Lungs",M4 (153 MBq),5.53 mGy
same,"Estimated absorbed dose, Osteogenic cells",M4 (153 MBq),1.28 mGy
same,"Estimated absorbed dose, Pancreas",M4 (153 MBq),3.39 mGy
same,"Estimated absorbed dose, Prostate",M4 (153 MBq),1.60 mGy
same,"Estimated absorbed dose, Rectum",M4 (153 MBq),1.64 mGy
same,"Estimated absorbed dose, Red marrow",M4 (153 MBq),1.54 mGy
same,"Estimated absorbed dose, Salivary glands",M4 (153 MBq),1.26 mGy
same,"Estimated absorbed dose, Small intestine",M4 (153 MBq),6.45 mGy
same,"Estimated absorbed dose, Spleen",M4 (153 MBq),8.39 mGy
same,"Estimated absorbed dose, Stomach wall",M4 (153 MBq),2.22 mGy
same,"Estimated absorbed dose, Testes",M4 (153 MBq),1.09 mGy
same,"Estimated absorbed dose, Thymus",M4 (153 MBq),5.87 mGy
same,"Estimated absorbed dose, Thyroid",M4 (153 MBq),2.28 mGy
same,"Estimated absorbed dose, Urinary bladder wall",M4 (153 MBq),2.61 mGy
same,Effective dose (whole body),"Male n=4, mean±SD",0.0179±0.0018 mSv/MBq
same,"Estimated dose, Adrenals","Male n=4, mean±SD",0.0386±0.0043 mGy/MBq
same,"Estimated dose, Brain","Male n=4, mean±SD",0.0132±0.0029 mGy/MBq
same,"Estimated dose, Esophagus","Male n=4, mean±SD",0.0147±0.0011 mGy/MBq
same,"Estimated dose, Eyes","Male n=4, mean±SD",0.00678±0.00029 mGy/MBq
same,"Estimated dose, Gallbladder wall","Male n=4, mean±SD",0.0248±0.0048 mGy/MBq
same,"Estimated dose, Heart wall","Male n=4, mean±SD",0.0488±0.0449 mGy/MBq
same,"Estimated dose, Kidneys","Male n=4, mean±SD",0.214±0.034 mGy/MBq
same,"Estimated dose, Left colon","Male n=4, mean±SD",0.0162±0.0017 mGy/MBq
same,"Estimated dose, Liver","Male n=4, mean±SD",0.0419±0.0082 mGy/MBq
same,"Estimated dose, Lungs","Male n=4, mean±SD",0.0363±0.0193 mGy/MBq
same,"Estimated dose, Osteogenic cells","Male n=4, mean±SD",0.00825±0.00031 mGy/MBq
same,"Estimated dose, Pancreas","Male n=4, mean±SD",0.0527±0.0676 mGy/MBq
same,"Estimated dose, Prostate","Male n=4, mean±SD",0.0102±0.0003 mGy/MBq
same,"Estimated dose, Rectum","Male n=4, mean±SD",0.0101±0.0005 mGy/MBq
same,"Estimated dose, Red marrow","Male n=4, mean±SD",0.0101±0.0005 mGy/MBq
same,"Estimated dose, Right colon","Male n=4, mean±SD",0.0141±0.0010 mGy/MBq
same,"Estimated dose, Salivary Glands","Male n=4, mean±SD",0.00791±0.0003 mGy/MBq
same,"Estimated dose, Small intestine","Male n=4, mean±SD",0.0341±0.0169 mGy/MBq
same,"Estimated dose, Spleen","Male n=4, mean±SD",0.0508±0.0194 mGy/MBq
same,"Estimated dose, Stomach wall","Male n=4, mean±SD",0.0163±0.0029 mGy/MBq
same,"Estimated dose, Testes","Male n=4, mean±SD",0.00684±0.00028 mGy/MBq
same,"Estimated dose, Thymus","Male n=4, mean±SD",0.0316±0.0122 mGy/MBq
same,"Estimated dose, Thyroid","Male n=4, mean±SD",0.0121±0.0028 mGy/MBq
same,"Estimated dose, Urinary bladder wall","Male n=4, mean±SD",0.0183±0.0073 mGy/MBq

# Source: PMC13170702 (Nuclear medicine and biology, 2025)
